PMI act hi M6P: activators of human phosphomannose isomerase at near-saturating mannose 6-phosphate; coupled PMI enzyme assay, resazurin fluorescence, 20 min; active compounds read high; 1 = untreated enzyme, 0 = substrate-free blank; activation factor at 20 µM; hit rate 0.34% among 190,000;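 active = activation factor of 2 or more at 20 µM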
Target sequence (P34949 whole entry, looked up): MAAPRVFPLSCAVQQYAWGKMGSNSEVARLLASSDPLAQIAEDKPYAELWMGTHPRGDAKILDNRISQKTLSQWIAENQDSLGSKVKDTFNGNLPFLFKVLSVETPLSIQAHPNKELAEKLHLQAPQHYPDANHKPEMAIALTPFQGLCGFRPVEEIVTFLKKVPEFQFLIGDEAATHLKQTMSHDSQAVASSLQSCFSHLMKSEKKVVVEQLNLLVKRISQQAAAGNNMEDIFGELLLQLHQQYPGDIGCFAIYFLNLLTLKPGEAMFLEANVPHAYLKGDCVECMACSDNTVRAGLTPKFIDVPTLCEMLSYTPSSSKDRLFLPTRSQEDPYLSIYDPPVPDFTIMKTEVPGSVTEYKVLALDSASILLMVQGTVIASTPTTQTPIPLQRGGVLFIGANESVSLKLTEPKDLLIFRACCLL
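assay system = human phosphomannose isomerase with PGI, G6PDH, diaphorase coupling enzymes | quantity = 15 ng/mL PMI | incubation = enzyme reaction with compound 20 min at room temperature | medium = HEPES pH 7.4 buffer with MgCl2 and Tween-20 | compound dosing = one concentration, 20 µM, in 1% DMSO | measured by = Diaphorase-driven resazurin-to-resorufin fluorescence, excitation 544, emission 590 nm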
Diaph act CS: counter-screen for diaphorase-based assays: diaphorase activators and chemical reducers; Diaphorase/resazurin coupled assay, resorufin fluorescence, 16 min; active compounds read high; 1 = vehicle wells, 0 = NADH-free wells; activation factor at 20 µM; hit rate 0.005% among 190,000; AID 1229;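 active = diaphorase activity raised at least twofold by the compound at 20 µM; inactive = activation factor below 2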
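Measured by – red resorufin fluorescence at 544/590 nm excitation/emission · Test system – Clostridium kluyveri diaphorase, purified enzyme · Incubation – reaction time 16 min, room temperature · Buffer or medium – 50 mM HEPES pH 7.4 with 4.542 mM MgCl2, 0.005% Tween 20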
WT yeast gro inh: growth inhibition of WT yeast, mitochondrial fusion screen; hit rate 2.1% among 190,000; inhibition, % at 10 µM; mitochondrial fusion phenotypic screen, WT strain; in the data active = inhibition above about 58%; tested in S. cerevisiae
PMI act: phosphomannose isomerase (human) activation; purified human PMI, coupled resazurin fluorescence, 20 min; active compounds read high; 1 = vehicle control, 0 substrate-free wells; activation factor at 20 µM; AID 1214; hit rate 0.005% among 190,000;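 active = activation factor of 2 or more at 20 µM, relative to plate controls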
Lmaj promast: reduces viability of Leishmania major promastigotes; inhibition, % at 10 µM; resazurin fluorescence viability; hit rate 9% among 200,000; in the data active = inhibition above about 50%;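 also: promastigotes grown with compound for 44 hours at 28 °C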
Large screens that a line does not name were inactive. A selection: hits, their analogues and other compounds. The true share with any hit is near 10%.

Nc1c(-c2cccc([N+](=O)[O-])c2)nc2ccccn12	none
O=C(NCc1ccco1)C(=O)N1CCCC1	none
Cn1cccc1/C=N/NC(=O)c1ccn[nH]1	none
CN1c2ccccc2C(C)(C)C12C=Nc1c(cc(N3CCOCC3)c3ccccc13)O2 (centres undefined)	none
CCOC(=O)c1cc2c(ccn2C)n1Cc1ccccc1Cl	WT yeast gro inh 68.5
COc1cc(OC)c(NC(=O)c2ccc3c(SCC(=O)O)c4c(nc3c2)CCCC4)cc1Cl	none
Cc1[nH]c2ccccc2c1/C=N/NC(=O)C1CC1(c1ccccc1)c1ccccc1 (centres undefined)	WT yeast gro inh 84, Lmaj promast 99
Cc1cccc2nc(-c3ccccc3)nc(N[C@@H](CO)c3ccccc3)c12	WT yeast gro inh 65.6
C=CCNC(=S)NNC(=O)COc1ccc2cc(Br)ccc2c1	WT yeast gro inh 59.4
CC/C(=N/O)c1cnnc(SC)n1	none
COc1ccc2c(c1)nc(SCC(O)c1ccccc1)n2C (centres undefined)	none
Cc1c(-c2ccc(Br)cc2)nc2ccccn12	none
CCC(=O)Nc1ccc(C(=O)OCC(=O)c2ccc(C)c([N+](=O)[O-])c2)cc1	none
Cc1cccc(C(=O)NC(=S)N2CCN(C(=S)NC(=O)c3cccc(C)c3)CC2)c1	Lmaj promast 73
CN(C)CCNc1cnn(-c2ccccc2)c(=O)c1Cl	none
COc1ccc(C(C(=O)NC2CCCCC2)N(C(=O)CCl)c2ccc(OC)cc2)cc1 (centres undefined)	Lmaj promast 93
CCn1c(SC)nnc1-c1ccc(S(=O)(=O)N2CCCCC2)cc1	none (no result: PMI act hi M6P, Diaph act CS, WT yeast gro inh, PMI act)
O=C(CCN(CCO)Cc1ccccc1)Nc1ccc(Br)cc1	none
CCC(C)c1ccc(NC(=S)NN2CCOCC2)cc1 (centres undefined)	none
COc1ccc(N(CC(=O)Nc2ccc(S(=O)(=O)N3CCOCC3)cc2)S(=O)(=O)c2ccccc2)cc1	Lmaj promast 58
Cc1cc(CN2CCOCC2)c(O)c(C2(C)CCCCC2)c1	WT yeast gro inh 85, Lmaj promast 56
O=C(Nc1ccccc1)N1CCCCC1c1cccnc1 (centres undefined)	Lmaj promast 77
CC(C)CSc1nnc2c(n1)[nH]c1ccccc12	none
CCCC(C)NC(=S)Nc1cc(C)cc(C)c1 (centres undefined)	WT yeast gro inh 73, Lmaj promast 76
CC(/C=N/Nc1nc(C)cc(=O)[nH]1)=C\c1ccccc1	none
COc1cc2cc(C(c3nnnn3C3CCCCC3)N(C)C3CCCCC3)c(=O)[nH]c2cc1OC (centres undefined)	Lmaj promast 72
O=C(/C=C/c1ccc(Cl)c([N+](=O)[O-])c1)Nc1ccc(N2CCCC2)c(Cl)c1	Lmaj promast 79
COc1ccc(/C=N/NC(=S)Nc2ccccc2[N+](=O)[O-])cc1O	Lmaj promast 57
O=C(Nc1cccc(Cl)c1Cl)c1ccc(-c2ccccc2)cc1	none
CCOC(=O)CNC(=O)C12CC3CC(CC(C3)C1)C2	none
NC(=S)N/N=C1/CCSc2ccc3ccccc3c21	WT yeast gro inh 76.0
O=C(OCC(=O)N1CCN(C(=O)c2ccco2)CC1)c1cc(-c2ccc(Cl)c(Cl)c2Cl)nc2ccccc12	none
Cc1cc(C)c(S(=O)(=O)Nc2ccc3c(c2)CCC3)c(C)c1	WT yeast gro inh 77.1, Lmaj promast 91.4
CC(C)Cn1c(N)c(C(=O)COC(=O)CC23CC4CC(CC(C4)C2)C3)c(=O)n(C)c1=O	WT yeast gro inh 85.3, Lmaj promast 98.2
Cc1ccc(S(=O)(=O)C(NC(=O)c2ccccc2)=C(Cl)Cl)cc1	Lmaj promast 62 (no result: PMI act hi M6P, Diaph act CS, WT yeast gro inh, PMI act)
CCOc1cc(CNC2CCCC2)cc(Cl)c1OCc1ccccc1	Lmaj promast 96.9
CCS(=O)(=O)N1CCN(S(=O)(=O)c2ccc(F)cc2)CC1	none
O=C(Nc1cc(SCCO)cc([N+](=O)[O-])c1)c1ccc(Br)o1	none
Cc1ccc(Oc2ccc(NC(=O)CSc3n[nH]c(N)n3)cc2)cc1	Lmaj promast 59
CC1CCN(c2ccccc2NC(=S)NC(=O)C(C)(C)C)CC1	WT yeast gro inh 78.0

Assay outcomes deposited in PubChem BioAssay by several laboratories.
